Results as given in ChEMBL document CHEMBL1122413, “Chloralanyl and propargylglycyl dipeptides. Suicide substrate containing antibacterials” (1983).

How the values were obtained:
[1] = system: Escherichia coli; test: Minimum inhibitory concentration against Escherichia coli; assay type: functional
How it was run: (§1)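 Agar dilution on defined peptide susceptibility medium with peptide in serial twofold dilutions. Strains subcultured on blood or chocolate agar. Inoculum from overnight culture in liquid peptide medium, diluted to approx 1×10^7 cfu/mL, applied by Steers replicator. Plates incubated overnight at 37 °C. MIC taken as lowest concentration permitting fewer than ten colonies at 16–18 h.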

[2] = system: Klebsiella aerogenes; test: Minimum inhibitory concentration against Enterobacter aerogenes; assay type: functional; how it was run: as §1
[3] = system: Enterobacter cloacae; test: Minimum inhibitory concentration against Enterobacter cloacae; assay type: functional; how it was run: as §1
[4] = system: Haemophilus influenzae; test: Minimum inhibitory concentration against Hemophilus influenzae; assay type: functional
How it was run: (§2)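 Agar dilution on defined peptide susceptibility medium with hemin (25 μg/mL), NAD (25 μg/mL) and Isovitalex (1%) added, peptide in serial twofold dilutions. Colonies from overnight chocolate or blood agar resuspended in liquid peptide medium to 10⁸ cfu/mL, applied by Steers replicator. Incubation overnight at 37 °C under 7% CO₂. MIC: lowest concentration giving fewer than ten colonies at 16–18 h.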

[5] = system: Klebsiella pneumoniae; test: Minimum inhibitory concentration against Klebsiella pneumoniae; assay type: functional; how it was run: as §1
[6] = system: Morganella morganii; test: Minimum inhibitory concentration against Morganella morganii; assay type: functional; how it was run: as §1
[7] = system: Pseudomonas aeruginosa; test: Minimum inhibitory concentration against Pseudomonas aeruginosa; assay type: functional; how it was run: as §1
[8] = system: Proteus mirabilis; test: Minimum inhibitory concentration against Proteus mirabilis; assay type: functional; how it was run: as §1
[9] = system: Salmonella typhimurium; test: Minimum inhibitory concentration against Salmonella Typhimurium; assay type: functional, Salmonella enterica subsp. enterica serovar Typhimurium; details: Salmonella enterica; how it was run: as §1
[10] = system: Serratia marcescens; test: Minimum inhibitory concentration against Serratia marcescens; assay type: functional; how it was run: as §1
[11] = system: Shigella flexneri; test: Minimum inhibitory concentration against Shigella flexneri; assay type: functional; how it was run: as §1
[12] = system: Staphylococcus epidermidis; test: Minimum inhibitory concentration against Staphylococcus epidermidis; assay type: functional; how it was run: as §1
[13] = system: Streptococcus agalactiae; test: Minimum inhibitory concentration against Streptococcus agalactiae; assay type: functional; how it was run: as §2
[14] = system: Staphylococcus aureus; test: Minimum inhibitory concentration against Staphylococcus aureus; assay type: functional; how it was run: as §1
[15] = system: Enterococcus faecalis; test: Minimum inhibitory concentration against Streptococcus faecalis; assay type: functional; how it was run: as §1
[16] = system: Streptococcus pyogenes; test: Minimum inhibitory concentration against Streptococcus pyogenes; assay type: functional; how it was run: as §2

Measured: MIC

C#CC[C@H](NC(=O)[C@H](C)N)C(=O)O.O=C(O)C(F)(F)F
1.56 µg/mL: [12]
100 µg/mL: [13] | [15]
> 100 µg/mL: all other assays above

N[C@H](CCl)C(=O)O
> 100 µg/mL: [6] | [7] | [8]
6.25 µg/mL: [1] | [4]
50 µg/mL: [11] | [15]
25 µg/mL: [10] | [12]
100 µg/mL: [3] | [5] | [9]
12.5 µg/mL: all other assays above

C#CC[C@H](NC(=O)[C@@H](N)CCl)C(=O)O.O=C(O)C(F)(F)F
0.05 µg/mL: [12]
0.39 µg/mL: [13]
0.1 µg/mL: [14]
1.56 µg/mL: [4]
25 µg/mL: [2] | [3] | [16]
3.12 µg/mL: [1] | [11] | [15]
> 100 µg/mL: all other assays above

C#CC[C@@H](NC(=O)[C@H](C)N)C(=O)O.O=C(O)C(F)(F)F
> 100 µg/mL: all assays above

C#CC[C@@H](N)C(=O)N[C@@H](C)C(=O)O.O=C(O)C(F)(F)F
> 100 µg/mL: all assays above

C#CCC(NC(=O)[C@H](C)N)C(=O)O.O=C(O)C(F)(F)F (stereo partly drawn)
50 µg/mL: [13]
3.12 µg/mL: [12]
> 100 µg/mL: all other assays above

C[C@H](NC(=O)[C@@H](N)CCl)C(=O)O.O=C(O)C(F)(F)F
0.025 µg/mL: [12]
0.39 µg/mL: [13]
0.05 µg/mL: [14]
> 100 µg/mL: all other assays above

C[C@H](N)C(=O)N[C@@H](CCl)C(=O)O.O=C(O)C(F)(F)F
0.0125 µg/mL: [12] | [14]
0.2 µg/mL: [13]
> 100 µg/mL: all other assays above
